System: HEK-293T
Assay: Multiplex assay against HEK293T
Type: toxicity, cell-based
Settings: human
Method in brief: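 Live cells were stained at seeding with Hoechst33342, BioTracker Green Microtubule Cytoskeleton Dye, MitoTracker Red and Annexin V Alexa Fluor 680. Following compound addition, they were imaged on a CQ1 microscope at 37°C and 5% CO2 and gated by CellPathfinder machine learning into Hoechst high-intensity objects or normal cells, with normal cells split into healthy, pyknosed or fragmented nuclei and pyknosed cells into mitotic or apoptotic. Tubulin, mitochondrial-mass and membrane-permeability phenotypes are per cents of healthy-nucleus cells.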

[1] = 12 h, 1 µM, compound concentration 1 uM, replicate 1
[2] = 12 h, 1 µM, compound concentration 1 uM, replicate 2
[3] = 12 h, 10 µM, compound concentration 10 uM, replicate 1
[4] = 12 h, 10 µM, compound concentration 10 uM, replicate 2
[5] = 24 h, 1 µM, compound concentration 1 uM, replicate 1
[6] = 24 h, 1 µM, compound concentration 1 uM, replicate 2
[7] = 24 h, 10 µM, compound concentration 10 uM, replicate 1
[8] = 24 h, 10 µM, compound concentration 10 uM, replicate 2
[9] = 48 h, 1 µM, compound concentration 1 uM, replicate 1
[10] = 48 h, 1 µM, compound concentration 1 uM, replicate 2
[11] = 48 h, 10 µM, compound concentration 10 uM, replicate 1
[12] = 48 h, 10 µM, compound concentration 10 uM, replicate 2

With `CC[C@@H](C)Nc1nc(C)nc2c(-c3ccc(OC)nc3C)c(C)nn12` [PEXACERFONT] the “Population Apoptotic (%)” value [1] was 33%, the “Population Fragmented Nuclei (%)” value [1] was 7% and the “Population Healthy Nuclei (%)” value [1] was 79%. For the same molecule, the “Population Hoechst High Intensity Objects (%)” value [1] was 6%, the “Population Membrane Permeable-Phenotype (%)” value [1] was 0% and the “Population Mitochondria Different-Phenotype (%)” value [1] was 45%. The “Population Mitotic Cells (%)” value [1] was 66%, the “Population Normal (%)” value [1] was 93% and the “Population Pyknosed Nuclei (%)” value [1] was 13%. The “Population Tubulin-Different-Phenotype (%)” value [1] was 34%, the “Total Cell Count” value [1] was 399 and the “Population Apoptotic (%)” value [2] was 47%. For the same molecule, the “Population Fragmented Nuclei (%)” value [2] was 5%, the “Population Healthy Nuclei (%)” value [2] was 82% and the “Population Hoechst High Intensity Objects (%)” value [2] was 8%. The “Population Mitochondria Different-Phenotype (%)” value [2] was 61%, the “Population Mitotic Cells (%)” value [2] was 52% and the “Population Normal (%)” value [2] was 91%. For the same molecule, the “Population Pyknosed Nuclei (%)” value [2] was 11%, the “Population Tubulin-Different-Phenotype (%)” value [2] was 31% and the “Total Cell Count” value [2] was 314. The “Population Apoptotic (%)” value [3] was 38%, the “Population Fragmented Nuclei (%)” value [3] was 6% and the “Population Healthy Nuclei (%)” value [3] was 75%. For the same molecule, the “Population Hoechst High Intensity Objects (%)” value [3] was 8%, the “Population Membrane Permeable-Phenotype (%)” value [3] was 0% and the “Population Mitochondria Different-Phenotype (%)” value [3] was 59%. For the same molecule, the “Population Mitotic Cells (%)” value [3] was 61%, the “Population Normal (%)” value [3] was 91% and the “Population Pyknosed Nuclei (%)” value [3] was 17%. For the same molecule, the “Population Tubulin-Different-Phenotype (%)” value [3] was 54%, the “Total Cell Count” value [3] was 451 and the “Population Apoptotic (%)” value [4] was 41%. For the same molecule, the “Population Fragmented Nuclei (%)” value [4] was 9%, the “Population Healthy Nuclei (%)” value [4] was 74% and the “Population Hoechst High Intensity Objects (%)” value [4] was 11%. The “Population Membrane Permeable-Phenotype (%)” value [4] was 1%, the “Population Mitochondria Different-Phenotype (%)” value [4] was 75% and the “Population Mitotic Cells (%)” value [4] was 58%. The “Population Normal (%)” value [4] was 88%, the “Population Pyknosed Nuclei (%)” value [4] was 16% and the “Population Tubulin-Different-Phenotype (%)” value [4] was 55%. The “Total Cell Count” value [4] was 321, the “Population Apoptotic (%)” value [5] was 24% and the “Population Fragmented Nuclei (%)” value [5] was 8%. The “Population Healthy Nuclei (%)” value [5] was 79%, the “Population Hoechst High Intensity Objects (%)” value [5] was 3% and the “Population Membrane Permeable-Phenotype (%)” value [5] was 0%. For the same molecule, the “Population Mitochondria Different-Phenotype (%)” value [5] was 26%, the “Population Mitotic Cells (%)” value [5] was 75% and the “Population Normal (%)” value [5] was 96%. The “Population Pyknosed Nuclei (%)” value [5] was 11%, the “Population Tubulin-Different-Phenotype (%)” value [5] was 21% and the “Total Cell Count” value [5] was 508. For the same molecule, the “Population Apoptotic (%)” value [6] was 45%, the “Population Fragmented Nuclei (%)” value [6] was 13% and the “Population Healthy Nuclei (%)” value [6] was 76%. For the same molecule, the “Population Hoechst High Intensity Objects (%)” value [6] was 7%, the “Population Mitochondria Different-Phenotype (%)” value [6] was 34% and the “Population Mitotic Cells (%)” value [6] was 54%. For the same molecule, the “Population Normal (%)” value [6] was 92%, the “Population Pyknosed Nuclei (%)” value [6] was 9% and the “Population Tubulin-Different-Phenotype (%)” value [6] was 15%. The “Total Cell Count” value [6] was 387, the “Population Apoptotic (%)” value [7] was 37% and the “Population Fragmented Nuclei (%)” value [7] was 6%. The “Population Healthy Nuclei (%)” value [7] was 79%, the “Population Hoechst High Intensity Objects (%)” value [7] was 7% and the “Population Membrane Permeable-Phenotype (%)” value [7] was 1%. For the same molecule, the “Population Mitochondria Different-Phenotype (%)” value [7] was 46%, the “Population Mitotic Cells (%)” value [7] was 62% and the “Population Normal (%)” value [7] was 92%. The “Population Pyknosed Nuclei (%)” value [7] was 14%, the “Population Tubulin-Different-Phenotype (%)” value [7] was 52% and the “Total Cell Count” value [7] was 612. The “Population Apoptotic (%)” value [8] was 33%, the “Population Fragmented Nuclei (%)” value [8] was 7% and the “Population Healthy Nuclei (%)” value [8] was 78%. For the same molecule, the “Population Hoechst High Intensity Objects (%)” value [8] was 13%, the “Population Membrane Permeable-Phenotype (%)” value [8] was 0% and the “Population Mitochondria Different-Phenotype (%)” value [8] was 70%. For the same molecule, the “Population Mitotic Cells (%)” value [8] was 66%, the “Population Normal (%)” value [8] was 86% and the “Population Tubulin-Different-Phenotype (%)” value [8] was 48%. The “Total Cell Count” value [8] was 371, the “Population Apoptotic (%)” value [9] was 26% and the “Population Fragmented Nuclei (%)” value [9] was 12%. For the same molecule, the “Population Healthy Nuclei (%)” value [9] was 80%, the “Population Hoechst High Intensity Objects (%)” value [9] was 2% and the “Population Membrane Permeable-Phenotype (%)” value [9] was 0%. The “Population Mitochondria Different-Phenotype (%)” value [9] was 22%, the “Population Mitotic Cells (%)” value [9] was 73% and the “Population Normal (%)” value [9] was 97%. For the same molecule, the “Population Pyknosed Nuclei (%)” value [9] was 7%, the “Population Tubulin-Different-Phenotype (%)” value [9] was 20% and the “Total Cell Count” value [9] was 816. The “Population Apoptotic (%)” value [10] was 41%, the “Population Fragmented Nuclei (%)” value [10] was 10% and the “Population Membrane Permeable-Phenotype (%)” value [10] was 1%. For the same molecule, the “Population Mitochondria Different-Phenotype (%)” value [10] was 27%, the “Population Mitotic Cells (%)” value [10] was 58% and the “Population Pyknosed Nuclei (%)” value [10] was 9%. For the same molecule, the “Population Tubulin-Different-Phenotype (%)” value [10] was 19%, the “Total Cell Count” value [10] was 520 and the “Population Apoptotic (%)” value [11] was 40%. For the same molecule, the “Population Fragmented Nuclei (%)” value [11] was 13%, the “Population Healthy Nuclei (%)” value [11] was 77% and the “Population Hoechst High Intensity Objects (%)” value [11] was 7%. For the same molecule, the “Population Membrane Permeable-Phenotype (%)” value [11] was 1%, the “Population Mitochondria Different-Phenotype (%)” value [11] was 45% and the “Population Mitotic Cells (%)” value [11] was 59%. The “Population Normal (%)” value [11] was 92%, the “Population Pyknosed Nuclei (%)” value [11] was 9% and the “Population Tubulin-Different-Phenotype (%)” value [11] was 38%. For the same molecule, the “Total Cell Count” value [11] was 692, the “Population Fragmented Nuclei (%)” value [12] was 10% and the “Population Healthy Nuclei (%)” value [12] was 72%. For the same molecule, the “Population Hoechst High Intensity Objects (%)” value [12] was 18%, the “Population Membrane Permeable-Phenotype (%)” value [12] was 0% and the “Population Mitochondria Different-Phenotype (%)” value [12] was 53%. The “Population Mitotic Cells (%)” value [12] was 60%, the “Population Normal (%)” value [12] was 81% and the “Population Pyknosed Nuclei (%)” value [12] was 17%. The “Population Tubulin-Different-Phenotype (%)” value [12] was 36% and the “Total Cell Count” value [12] was 390.

Source: ChEMBL document CHEMBL5058577, “EUbOPEN Chemogenomics Library 2 (Multiplex)” (2022)
